Reference: ChEMBL document CHEMBL1122659, “Synthesis of some phosphonates with antiherpetic activity” (1984)
≈ marks a conversion by molar mass, not a printed value. Blank lines part the entries; values can stand above or below the compound they belong to. Calls of active or inactive are those of the source. No cut-off for these calls is given here.

Key:
[1] = species on record: Oryctolagus cuniculus; assay: In vitro ability to inhibit the herpes HSV-2 virus; Inactive; type: functional, organism-based; conditions: herpes simplex virus
[2] = species on record: Mus musculus; assay: Average survival rate of mice infected intravaginally with herpes simplex virus type 2 at daily dosage of 5%(treatment initiated 4-h postinfection and continued for 7 days); type: functional
Method in brief: (§1)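 Mice infected intravaginally with HSV-2. Test agent suspended in gum tragacanth and applied intravaginally. Survival recorded.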

[3] = species on record: Mus musculus; assay: Percent survival rate of mice infected intravaginally with herpes simplex virus type 2 at daily dosage of 10%(treatment initiated 4-h postinfection and continued for 7 days); type: functional; method in brief: as §1
[4] = species on record: Mus musculus; assay: Average survival rate of mice infected intravaginally with herpes simplex virus type 2 at daily dosage of 10%(treatment initiated 4-h postinfection and continued for 7 days); type: functional; method in brief: as §1
[5] = species on record: Mus musculus; assay: Average survival rate of mice infected intravaginally with herpes simplex virus type 2 with placebo (treatment initiated 4-h postinfection and continued for 7 days)
[6] = species on record: Mus musculus; assay: Percent survival rate of mice infected intravaginally with herpes simplex virus type 2 at daily dosage of 5%(treatment initiated 4-h postinfection and continued for 7 days); type: functional; method in brief: as §1
[7] = In vitro ability to inhibit the herpes HSV-2 virus; type: functional, herpes simplex virus; conditions: Oryctolagus cuniculus
[8] = species on record: Mus musculus; assay: Percent survival rate of mice infected intravaginally with herpes simplex virus type 2 at daily dosage of 2.5%(treatment initiated 4-h postinfection and continued for 7 days); type: functional; method in brief: as §1
[9] = species on record: Cavia porcellus; assay: Effect on the development of Herpetic vesicles in Guinea pigs infected intradermally with Herpes virus Hominis, Type 1,AA strain on day 2 at 5 % concentration; type: functional
Method in brief: (§2)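 Albino Hartley guinea pigs (350–400 g) were infected intradermally with 0.05 mL undiluted HSV-1 AA strain, delivered by vaccination gun into a 12 mm marked area on an epilated flank. Topical cream treatment followed. Vesicle development was scored daily.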

[10] = species on record: Cavia porcellus; assay: Effect on the growth of Herpes simplex Type 1 on the skin of Guinea pigs infected intradermally on day 4 at 5 % concentration; type: functional
Method in brief: (§3)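 Guinea pigs (Hartley, 350–400 g) were infected intradermally on an epilated flank with undiluted HSV-1 AA strain and treated with topical cream. Supernatants of lesion skin scrapings were diluted 10⁻¹ to 10⁻⁸ and titered by plaque assay on BSC-1 monolayers in triplicate: 1 h adsorption at 37 °C, agarose overlay, 4 days at 37 °C, formalin fixation, crystal violet staining, plaques counted.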

[11] = species on record: Cavia porcellus; assay: Effect of compound in a vanishing cream on the development of Herpetic vesicles in Guinea pigs infected intradermally with Herpes virus Hominis, Type 1,AA strain on day 5 at 5% concentration; type: functional
Method in brief: (§4)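 Albino Hartley guinea pigs (350–400 g) were infected intradermally with 0.05 mL undiluted HSV-1 AA strain, delivered by vaccination gun into a 12 mm circle on an epilated flank. Test agent was applied as a topical cream starting 24 h postinfection. Lesions were scored daily for mean vesicle score over days 1–5.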

[12] = species on record: Cavia porcellus; assay: Effect of compound in a vanishing cream on the development of Herpetic vesicles in Guinea pigs infected intradermally with Herpes virus Hominis, Type 1,AA strain on day 2 at 10 % concentration; type: functional; method in brief: as §4
[13] = species on record: Cavia porcellus; assay: Effect of compound in a vanishing cream base on the development of Herpetic vesicles in Guinea pigs infected intradermally with Herpesvirus Hominis, Type 1, AA strain and the virus titer was determined at 10% conc. on day 3; type: functional
[14] = species on record: Cavia porcellus; assay: Effect of compound in a vanishing cream base on the development of Herpetic vesicles in Guinea pigs infected intradermally with Herpesvirus Hominis, Type 1, AA strain and the virus titer was determined at 5% conc. on day 2; type: functional
[15] = species on record: Cavia porcellus; assay: Effect of compound in a vanishing cream base on the development of Herpetic vesicles in Guinea pigs infected intradermally with Herpesvirus Hominis, Type 1, AA strain and the virus titer was determined at 5% conc. on day 4; type: functional
[16] = species on record: Cavia porcellus; assay: Effect of compound in a vanishing cream base on the development of Herpetic vesicles in Guinea pigs infected intradermally with Herpesvirus Hominis, Type 1, AA strain and the virus titer was determined at 10% conc. on day 5; type: functional
[17] = species on record: Cavia porcellus; assay: Effect of compound in a vanishing cream on the development of Herpetic vesicles in Guinea pigs infected intradermally with Herpes virus Hominis, Type 1,AA strain on day 3 at 5 % concentration; type: functional; method in brief: as §4
[18] = species on record: Cavia porcellus; assay: Effect of compound in a vanishing cream on the development of Herpetic vesicles in Guinea pigs infected intradermally with Herpes virus Hominis, Type 1,AA strain on day 1 at 10 % concentration; type: functional; method in brief: as §4
[19] = species on record: Cavia porcellus; assay: Effect of compound in a vanishing cream on the development of Herpetic vesicles in Guinea pigs infected intradermally with Herpes virus Hominis, Type 1,AA strain on day 4 at 5 % concentration; type: functional; method in brief: as §4
[20] = species on record: Cavia porcellus; assay: Effect of compound in a vanishing cream base on the development of Herpetic vesicles in Guinea pigs infected intradermally with Herpesvirus Hominis, Type 1, AA strain and the virus titer was determined at 5% conc. on day 1; type: functional
[21] = species on record: Cavia porcellus; assay: Effect of compound in a vanishing cream on the development of Herpetic vesicles in Guinea pigs infected intradermally with Herpes virus Hominis, Type 1,AA strain on day 3 at 10 % concentration; type: functional; method in brief: as §4
[22] = species on record: Cavia porcellus; assay: Effect of compound in a vanishing cream on the development of Herpetic vesicles in Guinea pigs infected intradermally with Herpes virus Hominis, Type 1,AA strain on day 1 at 5 % concentration; type: functional; method in brief: as §4
[23] = species on record: Cavia porcellus; assay: Effect on the development of Herpetic vesicles in Guinea pigs infected intradermally with Herpes virus Hominis, Type 1,AA strain on day 3 at 5 % concentration; type: functional; method in brief: as §2
[24] = species on record: Cavia porcellus; assay: Effect on the growth of Herpes simplex Type 1 on the skin of Guinea pigs infected intradermally on day 1 at 5 % concentration; type: functional; method in brief: as §3
[25] = species on record: Cavia porcellus; assay: Effect of compound in a vanishing cream on the development of Herpetic vesicles in Guinea pigs infected intradermally with Herpes virus Hominis, Type 1,AA strain on day 5 at 10 % concentration; type: functional; method in brief: as §4
[26] = species on record: Cavia porcellus; assay: Effect on the growth of Herpes simplex Type 1 on the skin of Guinea pigs infected intradermally on day 3 at 5 % concentration; type: functional; method in brief: as §3
[27] = species on record: Cavia porcellus; assay: Effect of compound in a vanishing cream base on the development of Herpetic vesicles in Guinea pigs infected intradermally with Herpesvirus Hominis, Type 1, AA strain and the virus titer was determined at 10% conc. on day 1; type: functional
[28] = species on record: Cavia porcellus; assay: Effect of compound in a vanishing cream on the development of Herpetic vesicles in Guinea pigs infected intradermally with Herpes virus Hominis, Type 1,AA strain on day 4 at 10 % concentration; type: functional; method in brief: as §4
[29] = species on record: Cavia porcellus; assay: Effect of compound in a vanishing cream on the development of Herpetic vesicles in Guinea pigs infected intradermally with Herpes virus Hominis, Type 1,AA strain on day 2 at 5 % concentration; type: functional; method in brief: as §4
[30] = species on record: Cavia porcellus; assay: Effect on the development of Herpetic vesicles in Guinea pigs infected intradermally with Herpes virus Hominis, Type 1,AA strain on day 1 at 5 % concentration; type: functional; method in brief: as §2
[31] = species on record: Cavia porcellus; assay: Effect of compound in a vanishing cream base on the development of Herpetic vesicles in Guinea pigs infected intradermally with Herpesvirus Hominis, Type 1, AA strain and the virus titer was determined at 10% conc. on day 2; type: functional
[32] = species on record: Cavia porcellus; assay: Effect on the growth of Herpes simplex Type 1 on the skin of Guinea pigs infected intradermally on day 2 at 5 % concentration; type: functional; method in brief: as §3

MIC [1]: inactive
Compound: CCOP(=O)(CCCCCCCOc1ccc(OC)cc1Cl)OCC

Compound: CCOC(=O)C(CCCCCCOc1ccc(OC)cc1Cl)P(=O)(OCC)OCC (configuration not stated)
Average survival [2]: >7.3 days
Survival [3]: 20%
Average survival [4]: >8.7 days
Average survival [5]: >8.1 days
Survival [6]: 10%
MIC [7]: 3 µg/mL (≈ 6.45 µM)
Survival [8]: 10%

Compound: CCOP(=O)(OCC)C(CCCCc1ccc(OC)cc1)C(C)=O (configuration not stated)
MIC [7]: 25 µg/mL (≈ 70.1 µM)

Compound: CCOP(=O)(OCC)C(CCCCCCCOc1ccc(OC)cc1Cl)C(C)=O (configuration not stated)
MIC [7]: 6 µg/mL (≈ 13.4 µM)

MIC [1]: inactive
Compound: CCOP(=O)(CCCOc1ccc(OC)cc1Cl)OCC

MIC [1]: inactive
Compound: CCOP(=O)(CCCCCCOc1ccc(C(=O)O)cc1)OCC

Compound: CCOP(=O)(CCOc1ccc(O)cc1)OCC
MIC [1]: inactive

Compound: CCOP(=O)(OCC)C(CCCCOc1ccc(OC)cc1Cl)C(C)=O (configuration not stated)
MIC [7]: 12 µg/mL (≈ 29.5 µM)

MIC [1]: inactive
Compound: CCOP(=O)(CCCCCCOc1c(OC)cccc1OC)OCC

Compound: CCOP(=O)(CCCCCCOc1ccc(OC)cc1Cl)OCC [FOSARILATE]
Average survival [2]: >10.5 days
Survival [3]: 60%
Mean vesicle score [9]: 0.75
Log geometric mean [10]: 0.76 pfu mg-1
Mean vesicle score [11]: 0.67
Mean vesicle score [12]: 0.83
Log TCID50/mg [13]: <1.6
Average survival [4]: >11.3 days
Log TCID50/mg [14]: <1.41
Log TCID50/mg [15]: <1.25
Log TCID50/mg [16]: <1.25
Mean vesicle score [17]: 0.75
Mean vesicle score [18]: 0.67
Mean vesicle score [19]: 1
Log TCID50/mg [20]: 3.94
Survival [6]: 50%
MIC [7]: 3 µg/mL (≈ 7.92 µM)
Mean vesicle score [21]: 0.91
Mean vesicle score [22]: 0.75
Mean vesicle score [23]: 0.5
Log geometric mean [24]: 4.23 pfu mg-1
Survival [8]: 30%
Mean vesicle score [25]: 1.1
Log geometric mean [26]: 0.79 pfu mg-1
Log TCID50/mg [27]: 3.18
Mean vesicle score [28]: 0.92
Mean vesicle score [29]: 1.17
Mean vesicle score [30]: 0.5
Log TCID50/mg [31]: <1.34
Log geometric mean [32]: 0.96 pfu mg-1

Compound: CCOP(=O)(OCC)C(CCCCCCOc1ccc(OC)cc1Cl)C(C)=O (configuration not stated)
MIC [7]: 6 µg/mL (≈ 13.8 µM)

MIC [1]: inactive
Compound: CCOP(=O)(CCCCCOc1ccc(OC)cc1Cl)OCC
